# Only some compounds are listed: those with a hit (about 3.7% of all), similar ones and a draw of the others.
# Dynein cargo inh: dynein cargo transport inhibition; 3617.4 mouse cells, GR-EGFP nuclear translocation imaging; test concentration mostly 20 µM; stimulated with dexamethasone, 1 µM; active compounds read low; z-score, hits read low; 220,000 compounds, 0.47% hits; AID 1381;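 active = plate z-score of nuclear minus cytoplasmic receptor signal below a set negative limit, without overly bright fluorescence or cell loss, cut at about -3.5 in these data, passing the limit was not always enough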;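 note: z-score of nuclear minus cytoplasmic ring GR-EGFP intensity difference per well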
#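 Buffer or medium: Induction medium lacking tetracycline, stripped serum | Also added: Dexamethasone agonist, 1.0 µM final, for 30 min | Timing: 48 h induction, 1 h compound, 30 min dex at 37 °C | Detection: Formaldehyde fixation, Hoechst nuclear stain, 10x automated fluorescence imaging | Measure: Nuclear versus cytoplasmic GR-EGFP signal, averaged per well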
# MDM2 E3 inh: blocks human Mdm2 ubiquitin ligase activity; Q00987; cell-based MDM2 ubiquitination luciferase reporter, 2 h; 0 = plate control, 100 = twice control, blank-subtracted; signal enhancement, % at 5 µM; 210,000 compounds, 0.11% hits; AID 1230;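 active = signal enhancement of 30% or more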;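 note: luminescence tracks abundance of the self-degrading MDM2-luciferase fusion protein; higher signal means inhibition of MDM2 E3 ligase activity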
#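 Buffer or medium: Cells held in DMEM | Assay system: Stable mammalian line carrying autodegrading MDM2–luciferase fusion reporter | Quantity: 2000 cells/well | Times: 4 h settle plus 2 h compound, 37 °C | Doses: One concentration, 5 µM, with 0.2% DMSO | Technique: Luminescence with SteadyLite reagent, 15 min at room temperature | Benchmarks: Plate controls and plate blanks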
# B2AR ag: agonists of human beta-2 adrenergic receptor inducing internalization; P07550; 340,000 compounds, 0.43% hits; AID 504454; response, % (concentration not given with the values); Am2.2-beta2AR cells, FAP receptor internalization, flow cytometry;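 active = response above a set limit, near 3 SD of response in nonfluorescent compounds, cut at about 42% in these data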
# CHOP UPR activ: apoptotic UPR (CHOP) activation; CHO-CHOP luciferase reporter, luminescence; percent of tunicamycin response over DMSO baseline; activation, % at 10 µM; AID 449763; 330,000 compounds, 0.34% hits;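 active = at 10 µM dose, activation of 40% or more, normalized to positive control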;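 note: 100% = tunicamycin at 10 µg/mL and 0% = DMSO alone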
#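 Test system: CHO CHOP reporter cells. Input: 500 CHO-CHOP cells per well. Medium: F12 with 10% FBS. Technique: luciferase luminescence. Measure: percent activation relative to tunicamycin control. Dosing: 10 µM compound, 0.5% DMSO. Timing: 16-18 h cell attachment, then 6 h compound exposure, 37 °C.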
# Mdm2 MdmX PPI: disrupts the human Mdm2-MdmX interaction; 330,000 compounds, 3% hits; inhibition, % at 8 µM; O15151+Q00987; SaOS-2 split-luciferase Mdm2/MdmX complementation, luminescence;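 active = inhibition of at least 50% at 8 µM in the primary screen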
# Target sequence (O15151 whole entry, looked up): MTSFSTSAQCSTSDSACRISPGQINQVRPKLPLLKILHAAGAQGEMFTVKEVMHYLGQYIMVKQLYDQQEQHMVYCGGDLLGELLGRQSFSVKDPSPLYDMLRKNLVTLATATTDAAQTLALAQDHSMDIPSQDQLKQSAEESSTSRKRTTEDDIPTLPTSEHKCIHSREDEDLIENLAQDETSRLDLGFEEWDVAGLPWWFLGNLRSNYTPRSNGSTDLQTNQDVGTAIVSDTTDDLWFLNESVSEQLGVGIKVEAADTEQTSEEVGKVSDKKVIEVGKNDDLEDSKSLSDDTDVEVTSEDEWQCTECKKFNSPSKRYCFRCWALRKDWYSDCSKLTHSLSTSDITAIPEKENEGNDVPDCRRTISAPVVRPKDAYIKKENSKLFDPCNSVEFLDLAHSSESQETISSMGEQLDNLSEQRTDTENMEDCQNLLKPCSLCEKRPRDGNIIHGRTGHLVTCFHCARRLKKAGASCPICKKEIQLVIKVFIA
# Target sequence (Q00987 whole entry, looked up): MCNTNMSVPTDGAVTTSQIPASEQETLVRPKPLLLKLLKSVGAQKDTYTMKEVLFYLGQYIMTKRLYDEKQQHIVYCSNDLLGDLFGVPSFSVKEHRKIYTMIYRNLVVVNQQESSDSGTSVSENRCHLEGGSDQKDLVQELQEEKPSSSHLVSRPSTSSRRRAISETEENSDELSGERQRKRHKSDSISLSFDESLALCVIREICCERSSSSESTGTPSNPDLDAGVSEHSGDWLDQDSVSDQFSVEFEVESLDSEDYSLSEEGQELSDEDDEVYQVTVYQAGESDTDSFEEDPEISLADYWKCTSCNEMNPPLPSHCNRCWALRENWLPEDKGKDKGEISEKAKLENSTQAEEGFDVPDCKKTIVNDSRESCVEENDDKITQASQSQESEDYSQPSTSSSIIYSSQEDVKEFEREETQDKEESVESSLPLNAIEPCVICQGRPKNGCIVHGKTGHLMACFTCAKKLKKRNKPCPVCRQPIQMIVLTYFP
# XBP1 UPR activ: adaptive UPR (XBP1) activation; CHO-XBP1 luciferase reporter, IRE1-XBP1 UPR activation, luminescence; percent of tunicamycin response, DMSO as zero; activation, % at 20 µM; 330,000 compounds, 0.33% hits; AID 463104;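 active = versus positive control, 20 µM dose yields 30% or more activation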;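 note: 100% = tunicamycin at 10 µg/mL and 0% = DMSO only wells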
#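 Signal: luciferase luminescence; Assay system: CHO-XBP1 luciferase reporter cells; Amount: one thousand reporter cells per well; Dosing: 20 µM single concentration, DMSO 1%; Benchmarks: high control tunicamycin 10 µg/mL final, low control DMSO vehicle only; Schedule: 6 h compound exposure at 37 °C, 5% CO2; Evaluation: percent activation relative to tunicamycin reference.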
# Mdm2 MdmX conf: human Mdm2/MdmX binding inhibition, confirmed; luminescent assay; inhibition, % at 8 µM; shares compounds with Mdm2 MdmX PPI; 10,000 compounds, 55% hits; in the data active = inhibition above about 40%
# FLuc counter: inhibits full-length luciferase, flagging false Mdm2/MdmX hits. inhibition, % at 8 µM. SaOS-2 full-length luciferase counterscreen, luminescence. AID 504607. 6,200 compounds, 77% hits. shares compounds with Mdm2 MdmX PPI;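 active = mean inhibition at 8 µM reaching about 37%, which flags the compound as non-specific, limit read from the data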;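 note: p53-null SaOS-2 cells with luciferase driven by a doxycycline-inducible promoter; compound on cells about two nights before reading with doxycycline added after day one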
# Starred values were filed as active, the others as inactive; . = no result given.
SMILES,Dynein cargo inh,MDM2 E3 inh,B2AR ag,CHOP UPR activ,Mdm2 MdmX PPI,XBP1 UPR activ,Mdm2 MdmX conf,FLuc counter
O=C(Cn1c(=O)n(-c2ccccc2)c(=O)c2oc3ccccc3c21)Nc1ccccc1,0.22,-5,-5,1,28,1,.,.
Cc1cccc(/C=C/C(=O)c2cc(Br)ccc(=O)c2O)c1,-1.3,1,30,1,54*,-5,36,73*
CCN(CC)S(=O)(=O)c1cc(NC(=O)c2ccc(-n3cncn3)c([N+](=O)[O-])c2)ccc1C,.,.,10,2,24,-6,.,.
O=C(COc1ccccc1)NNc1nc2c(F)cc(F)cc2s1,2.7,-18,-4,2,18,-3,.,.
CC1=C(C(=O)OCc2ccc3c(c2)OCO3)C(c2ccc(Cl)cc2)NC(=O)N1 (centres undefined),-0.021,-27,-3,-2,84*,1,92*,51*
Fc1ccc(/C=N/NC(=S)Nc2ccc(Cl)cc2Cl)cc1,-0.017,.,-6,1,85*,5,66*,58*
CN(C)c1ccc(/C=C/c2cccc[n+]2[O-])cc1,-0.24,-1,-2,4,-8,0,.,.
Cc1ccc(N(CC(=O)NC2CCCCC2)S(=O)(=O)c2cccs2)cc1,.,.,5,1,66*,0,12,.
Cc1ccccc1OCc1occc1C(=O)Nc1cccc(-n2cnnn2)c1,.,.,-9,1,59*,-3,47*,47*
CCn1cc([N+](=O)[O-])c(C(=O)N2N=C(c3ccc(Cl)c(Cl)c3)CC2c2ccccc2O)n1 (centres undefined),-1.2,-2,-5,0,71*,6,42*,71*
CCCCCCc1cc2cc(S(=O)(=O)c3ccc(Cl)cc3)c(=O)oc2cc1O,3.8,.,5,2,75*,-4,34,.
COc1ccc(NC(=O)c2cc3ccccc3o/c2=N\NS(=O)(=O)c2ccc(C)cc2)cc1,.,.,-26,7,38,-1,.,.
Cn1c(=O)c2c(SCc3cccc(C(F)(F)F)c3)nc(-c3ccco3)nc2n(C)c1=O,0.56,-14,-17,6,83*,20,-9,.
O=C(CCl)N(C1CCCC1)C1CCS(=O)(=O)C1 (centres undefined),.,.,-10,4,87*,0,72*,55*
CCCC(C)c1nnc(NC(=O)C2CC(=O)N(CCc3ccc(F)cc3)C2)s1 (centres undefined),.,.,6,3,11,-6,.,.
Cn1c2ccccc2c2c(C(=O)N3CCN(c4ccccc4)CC3)cn(C3CCCC3)c(=O)c21,1.5,-4,6,-3,9,-1,.,.
Cc1nn(-c2ccc(N3CCOCC3)nn2)c(C)c1CCC(=O)NCc1ccccc1,.,.,-6,2,-12,-4,.,.
COc1ccc2[nH]c3c(c2c1)CCN1C(=O)C(CC(=O)NC(C)(C)C)C[C@H](C(=O)N(C(C)C)C(C)C)[C@@]31C (some centres undefined),.,.,-4,3,20,1,.,.
OC(COCC(F)(F)C(F)(F)C(F)(F)C(F)F)Cn1c2ccc(Cl)cc2c2cc(Cl)ccc21 (centres undefined),-0.57,-16,18,1,95*,0,28,.
Cc1cc(C)c(NC(=O)c2cccc3c2C(=O)N(C2CCCCC2)C3)c(C)c1,.,.,6,-1,63*,-3,-2,.
CCCC(NCC(O)COc1ccc(-c2ccccc2)cc1)c1ccccc1 (centres undefined),1.4,-14,21,8,100*,24,56*,60*
Cc1ccc(CNC(=O)CN2C(=O)CSc3ccc(S(=O)(=O)N4CCC(C)CC4)cc32)cc1,.,.,0,0,17,-3,.,.
CCOc1ccc(NC(=O)c2cc(=O)[nH]c3ccccc23)cc1,.,.,-5,1,14,-3,.,.
Cc1ccc(-c2ccc(/C=C(\C#N)C(=O)Nc3cc(C)nn3-c3ccccc3)o2)cc1,1.6,-2,.,55*,54*,46*,4,.
